Legend:
Format in all cases: functional
SW-620 = assay: Growth inhibition of human SW620 cells assessed as cell growth at 10 '-7 M after 48 hrs by sulforhodamine B assay; conditions: SW-620, 48 h, read-out: Activity
TK-10 [1] = assay: Growth inhibition of human TK10 cells assessed as cell growth at 10 '-8 M after 48 hrs by sulforhodamine B assay; conditions: TK-10, 48 h, read-out: Activity
[2] = Growth inhibition of human HCC2998 cells after 48 hrs by sulforhodamine B assay; conditions: HCC 2998, 48 h
Procedure, shortened: (§1)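 NCI 60-cell-line five-dose screen. Cells were plated at 5,000–40,000/well by doubling time and grown 24 h at 37 °C, 5% CO2. Time-zero plates were TCA-fixed. Drug from DMSO stock was tested at 0.01, 0.1, 1, 10 and 100 µM final for 48 h continuous exposure. Read-out was SRB at 515 nm. GI50 is the concentration giving 50% reduction in net protein increase versus untreated control.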

KM12 = assay: Growth inhibition of human KM12 cells assessed as cell growth at 10 '-6 M after 48 hrs by sulforhodamine B assay; conditions: KM12, 48 h, read-out: Activity
MDA-MB-435 = assay: Growth inhibition of human MDA-MB-435 cells assessed as cell growth at 10 '-4 M after 48 hrs by sulforhodamine B assay; conditions: MDA-MB-435, 48 h, read-out: Activity
RXF 393 [3] = assay: Growth inhibition of human RXF393 cells assessed as cell growth at 10 '-4 M after 48 hrs by sulforhodamine B assay; conditions: RXF 393, 48 h, read-out: Activity
MDA-MB-468 = assay: Growth inhibition of human MDA-MB-468 cells after 48 hrs by sulforhodamine B assay; conditions: MDA-MB-468, 48 h; procedure, shortened: as §1
SK-MEL-28 = assay: Growth inhibition of human SK-MEL-28 cells assessed as cell growth at 10 '-7 M after 48 hrs by sulforhodamine B assay; conditions: SK-MEL-28, 48 h, read-out: Activity
SNB-19 [4] = assay: Growth inhibition of human SNB19 cells assessed as cell growth at 10 '-7 M after 48 hrs by sulforhodamine B assay; conditions: SNB-19, 48 h, read-out: Activity
MOLT-4 [5] = assay: Growth inhibition of human MOLT4 cells assessed as cell growth at 10 '-4 M after 48 hrs by sulforhodamine B assay; conditions: MOLT-4, 48 h, read-out: Activity
TK-10 [6] = assay: Growth inhibition of human TK10 cells after 48 hrs by sulforhodamine B assay; conditions: TK-10, 48 h
OVCAR-4 = assay: Growth inhibition of human OVCAR4 cells assessed as cell growth at 10 '-5 M after 48 hrs by sulforhodamine B assay; conditions: OVCAR-4, 48 h, read-out: Activity
[7] = Growth inhibition of human NCI-ADR-RES cells assessed as cell growth at 10 '-4 M after 48 hrs by sulforhodamine B assay; conditions: read-out: Activity
Malme-3M [8] = assay: Growth inhibition of human MALME-3M cells after 48 hrs by sulforhodamine B assay; procedure, shortened: as §1
A549 = assay: Growth inhibition of human A549 cells after 48 hrs by sulforhodamine B assay; conditions: A549, 48 h
Procedure, shortened: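 NCI 60-cell-line five-dose screen at 0.01, 0.1, 1, 10 and 100 µM final. Cells were plated at 5,000–40,000/well and grown 24 h at 37 °C, 5% CO2, then exposed to drug continuously for 48 h. Adherent cells were fixed with cold TCA (10% final) and stained with SRB; absorbance read at 515 nm. GI50 is the concentration where [(Ti-Tz)/(C-Tz)]×100 = 50, with Tz plates fixed at drug addition.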

MOLT-4 [9] = assay: Growth inhibition of human MOLT4 cells after 48 hrs by sulforhodamine B assay; conditions: MOLT-4, 48 h; procedure, shortened: as §1
SF-268 = assay: Growth inhibition of human SF268 cells assessed as cell growth at 10 '-7 M after 48 hrs by sulforhodamine B assay; conditions: SF-268, 48 h, read-out: Activity
NCI-H460 = assay: Growth inhibition of human NCI-H460 cells assessed as cell growth at 10 '-4 M after 48 hrs by sulforhodamine B assay; conditions: NCI-H460, 48 h, read-out: Activity
COLO 205 = assay: Growth inhibition of human COLO205 cells assessed as cell growth at 10 '-5 M after 48 hrs by sulforhodamine B assay; conditions: COLO 205, 48 h, read-out: Activity
Procedure, shortened: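 In the same five-dose SRB screen (48 h, 37 °C, 5% CO2), percentage growth was computed at each concentration from time-zero (Tz), control (C) and treated (Ti) absorbances. The formula was [(Ti−Tz)/(C−Tz)]×100 when Ti ≥ Tz, or [(Ti−Tz)/Tz]×100 when Ti < Tz.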

Malme-3M [10] = assay: Growth inhibition of human MALME-3M cells assessed as cell growth at 10 '-8 M after 48 hrs by sulforhodamine B assay; conditions: read-out: Activity
IGROV-1 = assay: Growth inhibition of human IGROV1 cells assessed as cell growth at 10 '-5 M after 48 hrs by sulforhodamine B assay; conditions: IGROV-1, 48 h, read-out: Activity
[11] = Growth inhibition of human Hs 578T cells assessed as cell growth at 10 '-4 M after 48 hrs by sulforhodamine B assay; conditions: read-out: Activity
HOP-62 = assay: Growth inhibition of human HOP62 cells assessed as cell growth at 10 '-4 M after 48 hrs by sulforhodamine B assay; conditions: HOP-62, 48 h, read-out: Activity
RXF 393 [12] = assay: Growth inhibition of human RXF393 cells assessed as cell growth at 10 '-8 M after 48 hrs by sulforhodamine B assay; conditions: RXF 393, 48 h, read-out: Activity
MDA-MB-231 = assay: Growth inhibition of human MDA-MB-231 cells assessed as cell growth at 10 '-7 M after 48 hrs by sulforhodamine B assay; conditions: MDA-MB-231, 48 h, read-out: Activity
OVCAR-8 = assay: Growth inhibition of human OVCAR8 cells after 48 hrs by sulforhodamine B assay; conditions: OVCAR-8, 48 h
SNB-19 [13] = assay: Growth inhibition of human SNB19 cells assessed as growth inhibition at 10 uM after 48 hrs by sulforhodamine B assay; conditions: SNB-19, 48 h, read-out: GI
[14] = Growth inhibition of human NCI-ADR-RES cells assessed as cell growth at 10 '-5 M after 48 hrs by sulforhodamine B assay; conditions: read-out: Activity
U-251 = assay: Growth inhibition of human U251 cells assessed as cell growth at 10 '-6 M after 48 hrs by sulforhodamine B assay; conditions: U-251, 48 h, read-out: Activity
[15] = read-out: LD50 (the source's name)

Work on `Cc1cc(=O)oc2cc(OCCn3c(C)nn(-c4ccc(Cl)cc4)c3=O)ccc12` yielded a growth at 0.1 µM (SW-620) of 98%, a growth at 0.01 µM (TK-10 [1]) of 94% and a GI50 [2] of 3.59 µM. For the same compound, the TGI [2] was > 1 µM, the CC50 [2, 15] was > 1 µM and the growth at 1 µM (KM12) was 58%. The growth at 100 µM (MDA-MB-435) was -26%, the growth at 100 µM (RXF 393 [3]) was -21% and the GI50 (MDA-MB-468) was 2.69 µM. For the same compound, the TGI (MDA-MB-468) was 5.76 µM, the CC50 (MDA-MB-468; [15]) was > 1 µM and the growth at 0.1 µM (SK-MEL-28) was 87%. The growth at 0.1 µM (SNB-19 [4]) was 89%, the growth at 100 µM (MOLT-4 [5]) was 17% and the GI50 (TK-10 [6]) was 1.34 µM. For the same compound, the TGI (TK-10 [6]) was 8.84 µM, the CC50 (TK-10 [6]; [15]) was > 1 µM and the growth at 10 µM (OVCAR-4) was -1%. The growth at 100 µM [7] was 2%, the GI50 (Malme-3M [8]) was 3.85 µM and the TGI (Malme-3M [8]) was > 1 µM. The CC50 (Malme-3M [8]; [15]) was > 1 µM, the GI50 (A549) was 6.07 µM and the TGI (A549) was > 1 µM. The CC50 (A549; [15]) was > 1 µM, the GI50 (MOLT-4 [9]) was 4.71 µM and the TGI (MOLT-4 [9]) was > 1 µM. The CC50 (MOLT-4 [9]; [15]) was > 1 µM, the growth at 0.1 µM (SF-268) was 99% and the growth at 100 µM (NCI-H460) was 8%. The growth at 10 µM (COLO 205) was -14%, the growth at 0.01 µM (Malme-3M [10]) was 105% and the growth at 10 µM (IGROV-1) was 61%. For the same compound, the growth at 100 µM [11] was 7%, the growth at 100 µM (HOP-62) was -8% and the growth at 0.01 µM (RXF 393 [12]) was 95%. The growth at 0.1 µM (MDA-MB-231) was 88%, the GI50 (OVCAR-8) was 5.17 µM and the TGI (OVCAR-8) was > 1 µM. For the same compound, the CC50 (OVCAR-8; [15]) was > 1 µM, the inhibition of growth at 10 µM (SNB-19 [13]) was 45.5% and the growth at 10 µM [14] was 10%. It also gave a growth at 1 µM (U-251) of 87%.

From ChEMBL document CHEMBL2346664, “Synthesis, characterization and in vitro anticancer evaluation of novel 1,2,4-triazolin-3-one derivatives” (2013)
